Compound activity: PubChem BioAssay, several laboratories
An excerpt weighted towards active compounds, which were near 1% of everything screened.
Furin inhibitor: human furin inhibitors, primary screen, biochemical, fluorescence intensity; inhibition, % at 20 µM or 30 µM; actives 0.061% (n = 220,000); purified furin, fluorogenic substrate cleavage; P09958; AID 463115, 2010; in the data active = inhibition above about 25%
Thrombin inh: human alpha-thrombin inhibitors, primary screen, counter-screen for coagulation protease inhibitor project, biochemical, 1536-well, fluorogenic AMC substrate. Boc-VPR-AMC fluorogenic substrate cleavage. inhibition, % at 5 µM. actives 0.26% (n = 220,000). AID 1046, 2008;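 active = inhibition at or above 40%; inactive = inhibition below 40%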
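Assay system: human alpha-thrombin enzyme. Reagent: Boc-VPR-AMC substrate, 15 µM final. Compound dosing: one concentration per compound, 5 µM, with 0.2% DMSO. Incubation: room-temperature reaction. Technique: AMC fluorescence, 355/460 nm. Measure: % inhibition relative to enzyme controls and enzyme-free blanks.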
FXIIa inh 1536: human FXIIa protease inhibitors, primary screen, biochemical, 1536-well. Coagulation factor XII (Homo sapiens), P00748. purified FXIIa, Boc-QGR-AMC fluorogenic substrate, 2 h. inhibition, % at 5 µM. actives 0.3% (n = 220,000); in the data active = inhibition above about 40%
FXIa inh: human FXIa protease inhibitors, primary screen, biochemical, 1536-well; Coagulation factor XI (Homo sapiens), P03951; purified FXIa, Boc-Glu-Ala-Arg-AMC fluorogenic substrate; inhibition, % at 5 µM; actives 0.14% (n = 220,000); AID 798, 2007;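 active = inhibition of at least 40%; inactive = inhibition below 40%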;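 also: fluorescence of freed AMC excited at 355 nm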
Target sequence (P03951 19-387 limits assumed): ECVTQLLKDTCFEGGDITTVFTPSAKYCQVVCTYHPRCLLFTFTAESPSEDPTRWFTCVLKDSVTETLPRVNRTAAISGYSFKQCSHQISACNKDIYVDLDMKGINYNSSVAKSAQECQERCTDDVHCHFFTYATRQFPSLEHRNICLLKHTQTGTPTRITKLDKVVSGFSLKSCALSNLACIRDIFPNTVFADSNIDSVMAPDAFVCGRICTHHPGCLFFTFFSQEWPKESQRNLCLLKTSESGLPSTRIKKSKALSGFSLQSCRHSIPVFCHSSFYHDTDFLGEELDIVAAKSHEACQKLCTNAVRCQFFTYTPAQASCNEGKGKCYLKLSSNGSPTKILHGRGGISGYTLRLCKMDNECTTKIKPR
Target sequence (P03951 388-625 limits assumed): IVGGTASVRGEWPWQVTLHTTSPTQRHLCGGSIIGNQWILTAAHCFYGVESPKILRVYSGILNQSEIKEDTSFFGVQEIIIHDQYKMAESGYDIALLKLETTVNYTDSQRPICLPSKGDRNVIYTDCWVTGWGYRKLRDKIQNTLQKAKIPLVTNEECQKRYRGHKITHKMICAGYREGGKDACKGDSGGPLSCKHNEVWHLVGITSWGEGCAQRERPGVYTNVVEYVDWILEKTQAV
HSV replic up: enhancers of HSV replication in host cells, fold increase, host cell viability | HSV replication augmentation in cells | AID 1956, 2009 | maximum fold increase | actives 0.005% (n = 220,000); in the data active = maximum fold increase above about 1.5; tested in PC3 cells
KLK5 inh: human KLK5 protease inhibitors, primary screen, biochemical, 1536-well | Kallikrein-5 (Homo sapiens), Q9Y337 | recombinant hK5, fluorogenic AMC substrate cleavage | inhibition, % at 5 µM | actives 0.59% (n = 210,000);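 active = inhibition of 40% or more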
Of the large screens only hits and unclear results are named; the others gave an inactive call.

CCc1cccc(CC)c1NC(=O)COC(=O)CCc1cc(OC)c(OC)c(OC)c1	none
CC1=C(C(=O)Nc2ccccc2)C(c2ccc(O)cc2)N2C(=O)CSC2=N1 (centres undefined)	Thrombin inh 42.5
CCn1cc(CN2N=C(C)CC2c2ccccc2)c(C)n1 (centres undefined)	none
COc1nc(Nc2ccc([N+](=O)[O-])cc2)nc(NC2CCCCC2)n1	none
CCn1c(C)c(CCC(=O)O)c(=O)n2nc(-c3ccccc3OC)cc12	Furin inhibitor 26.6
Cc1ccc(-c2noc(CN3CCC(C(N)=O)CC3)n2)cc1	Thrombin inh 104, KLK5 inh 86 (no result: HSV replic up)
CCOC(=O)C1=C(C)NC(=S)N(C(C)=O)C1c1ccc(Cl)cc1 (centres undefined)	none
Cc1cc(NC(=O)CCN2C(=O)/C(=C\c3ccccc3)SC2=S)no1	none
Cc1ccc(NC(=O)CCn2cccc2)cc1C	FXIIa inh 1536 43.0
O=C(c1ccco1)N1CCN(C2CC(=O)N(c3ccccc3)C2=O)CC1 (centres undefined)	none
CCc1c(C)nc2ccc(Br)cc2c1SCCC#N	none
O=C1c2cccc3cccc(c23)C(=O)N1/N=C/c1ccc(O)cc1O	none
O=C(CCCN1C(=O)c2ccccc2C1=O)Nc1cccc(S(=O)(=O)NC2=NCCC2)c1	none
CCn1cc(S(=O)(=O)CC(=O)Nc2ccc(OC)cc2)c2ccccc21	KLK5 inh 41.4
CC1CCCN(C(=O)C2CCCN(S(=O)(=O)c3cccc4nsnc34)C2)C1 (centres undefined)	FXIIa inh 1536 44.1
O=C(c1ccco1)N1CCN(C2CC(=O)N(c3ccc4c(c3)OCO4)C2=O)CC1 (centres undefined)	Furin inhibitor 31.5
Cc1cc(C(C#N)c2cccc(Cl)c2)n2ncnc2n1 (centres undefined)	FXIIa inh 1536 42 (no result: HSV replic up)
CCOc1ccccc1C(=O)Nc1nnc(SCC(=O)N2CCOCC2)s1	Thrombin inh 54.5, KLK5 inh 42.8
COc1ccc(-c2[nH]ncc2C2N=C(N)Nc3nc4ccccc4n32)cc1 (centres undefined)	FXIa inh 47.2
O=C(Nc1nnc(SCC(=O)N2CCOCC2)s1)c1ccccc1	none
Cn1nc(C(=O)Nc2nc(-c3ccc(F)cc3)cs2)ccc1=O	FXIa inh 104.5, KLK5 inh 61.2
Cc1ccc(CNC(=O)CSc2nc3[nH]ncc3c(=O)[nH]2)cc1	none
CCCCN(C(=O)/C=C/c1ccco1)c1c(N)n(Cc2ccccc2)c(=O)[nH]c1=O	HSV replic up inconclusive
CSc1nc(SCC(=O)O)c2c3c(sc2n1)COC(C)(C)C3	FXIIa inh 1536 52.0
CC(=O)c1cc2c(cc1NS(=O)(=O)c1ccc(F)cc1)OCO2	none
CCCCC(CCC(=O)O)(C(=O)OCC)c1csc(Nc2ccc(C)cc2)n1 (centres undefined)	none
O=C(CCCN1C(=O)c2ccccc2C1=O)Nc1sc2c(c1C(=O)NCc1ccco1)CCC2	none
COc1ccc(OC)c(S(=O)(=O)N2CCCC(C)C2)c1 (centres undefined)	FXIa inh 49
C/C(CC(C)C)=N\Nc1ccc(S(N)(=O)=O)cc1[N+](=O)[O-]	none
COc1cccc(CNc2ccc(N3CCCCC3)cc2)c1OC	none
O=C(Nc1ncnc2sc3c(c12)CCCCC3)c1ccc(F)cc1	FXIIa inh 1536 47
COc1cc2c(cc1OC)CN(C(=S)Nc1ccc(Cl)cc1)CC2	none
CCOc1ccc(Oc2c(/C=N/NC(=O)C3CC3)c(C)nn2-c2ccccc2)cc1	none
CN(c1ccccc1C(=O)N1CCN(Cc2ccc3c(c2)OCO3)CC1)S(C)(=O)=O	none
C=CCn1c(SCC(=O)Nc2cccc(C(=O)OC)c2)nnc1C(C)NC(=O)c1cccs1 (centres undefined)	KLK5 inh 49.5
CC(=O)Nc1ccc(S(=O)(=O)n2cnc3cc(C)c(C)cc32)cc1	Thrombin inh 104.4, KLK5 inh 92.1 (no result: HSV replic up)
CN(Cc1cc2ccccc2[nH]c1=O)S(C)(=O)=O	KLK5 inh 46.9
Cc1ccc(N2C(=O)c3cccc4cccc(c34)C2=O)cc1	none
